Data: ChEMBL document CHEMBL3244081, “Potential antitumor agents. 31. Quantitative structure-activity relationships for the antileukemic bis(guanylhydrazones)” (1979)

Key:
[1] = Displacement of ethidium from poly[d(G-C)]-poly[d(G-C)] DNA (unknown origin) by fluorimetric assay
Method in brief: (§1)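 Relative binding to the synthetic duplex polymers was measured as fluorimetric displacement of bound ethidium, following the method of the earlier studies. Compounds were made up as 2 mM aqueous stock solutions, either from weighed salts or, where material was scarce, with the concentration set from published UV absorbance data before final dilution.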

[2] = Displacement of ethidium from poly[d(A-T)]-poly[d(A-T)] DNA (unknown origin) by fluorimetric assay; method in brief: as §1
[3] = Binding affinity to DNA (unknown origin) assessed as decrease in velocity of L1210 DNA-dependent DNA polymerase reaction
L1210 [4] = experiment: Anti-leukemic activity against mouse L1210 cells allografted in ip dosed DBA2 mouse assessed as optimum drug dose required for the effect administered qd for 1 to 4 days; type: functional
L1210 [5] = experiment: Anti-leukemic activity against mouse L1210 cells allografted in ip dosed DBA2 mouse assessed as increase in host lifespan administered qd for 1 to 4 days; type: functional

SMILES | C50 [1] [µM] | C50 [2] [µM] | logIC50 [3] | log optimum dose (L1210 [4]) | log(activity) (L1210 [5])
C/C(=N\NC(=N)N)c1cccc(NC(=O)Nc2cccc(/C(C)=N/NC(=N)N)c2)c1 | 1.6 | 0.42 | 1.6 | 1.48 | 2.1
CNC(=N)N/N=C/C(C)=N/NC(=N)NC | 111 | 27 | 2.81 | 2.3 | <1.4
C/C(=N\NC(=N)N)c1ccc(NC(=N)Nc2ccc(/C(C)=N/NC(=N)N)cc2)cc1 | 0.2 | 0.08 | 1.6 | 0.7 | 1.82
Cl.N=C(N)N/N=C/c1ccc(-c2ccc(/C=N/NC(=N)N)cc2)cc1 | 1 | 0.14 | 1.6 | 1.3 | 1.63
C/C(=N\NC(=N)N)c1ccc(NC(=O)Nc2ccc(/C(C)=N/NC(=N)N)cc2)cc1 | 1.3 | 0.43 | 1.95 | 1.4 | 2.47
N=C(N)NN=C1C=CC(=NNC(=N)N)C=C1 | 200 | 22 | 2.85 | 1.88 | <1.4
CC(=N\NC(=N)N)/C(C)=N/NC(=N)N | 51 | 14 | 2.7 | 2.18 | <1.4
Cl.N=C(N)N/N=C/c1ccc(/C=N/NC(=N)N)cc1 | 7.6 | 2.9 | 1.9 | 1.6 | 1.84
N=C(N)NCCCCCCCCCCNC(=N)N [SYNTHALIN] | 191 | 127 | > 3 | 0.6 | 2.11
N=C(N)c1ccc(/C=C/c2ccc(C(=N)N)cc2O)cc1 [HYDROXYSTILBAMIDINE] | 6.7 | 1.2 | 1.6 | 1.87 | 1.85
C/C(=N\NC(=N)N)c1ccc(NC(=S)Nc2ccc(/C(C)=N/NC(=N)N)cc2)cc1 | 3.4 | 1.2 | 2.11 | 1.4 | 1.97
N=C(N)N/N=C/C/C=N/NC(=N)N | – | – | > 3 | 2.3 | <1.4
CC(/C=N/NC(=N)N)=N\NC(=N)N [MITOGUAZONE] | 128 | 34 | 2.85 | 1.7 | 2
N=C(N)N/N=C/c1ccc(NC(=O)Nc2ccc(/C=N/NC(=N)N)cc2)cc1 | 0.69 | 0.3 | 1.95 | 1.48 | 2.08
CC(/C=N/N(C)C(=N)N)=N\N(C)C(=N)N | 379 | 103 | > 3 | 2.18 | <1.4
CCC(/C=N/NC(=N)N)=N\NC(=N)N.Cl | 248 | 112 | 2.87 | 2 | <1.4
N=C(N)N/N=C/CCC/C=N/NC(=N)N | 81 | 70 | > 3 | 1.87 | <1.4
